T cell HTS: modulators of CD8 T cell-vesicle binding, primary screen, mouse 2C CD8+ T cells, flow cytometry | 2C CD8+ T cell-vesicle binding; active compounds read low | response (vesicle binding), % at 7 µM | actives 0.068% (n = 330,000);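 active means response, share of CD8 T cells binding vesicles, and their 90th percentile fluorescence all below set limits, cut at about 80% in these data, passing the limit was not always enough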;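 further: values below 100% mean blocked vesicle binding to the CD8+ T cells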
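Material: murine 2C transgenic CD8+ T lymphocytes / Also added: QL9-peptide-loaded Drosophila micro-vesicles bearing Ld, ICAM-1 and B7-1 / Schedule: binding step 1.5 h, 37 °C, antibody labelling 20 min, ice / Signal: flow cytometry, PE anti-B7-1 (FL2) versus Alexa647 anti-CD8 (FL8), PFA-fixed / Evaluation: percent CD8+ FL2 mean versus row control / Benchmarks: naked versus QL9-loaded vesicles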
EP2 modulator: EP2 receptor modulators, cAMP readout, primary screen, cell-based, HTRF cAMP, PGE2 stimulation; EP2-expressing cells, cAMP HTRF FRET, PGE2 co-stimulation; actives 0.83% (n = 260,000); induction, % at 25 µM; AID 940, 2007;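 active means compounds whose cAMP rise, as percent of the full-agonist control response, exceeds 60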;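 further: rat C6 glioma line stably carrying human EP2 under a CMV promoter; the protocol text gives 20 µM as final concentration; 100% = response of wells given 1 µM PGE2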
Exocytosis inh: LAMP-1 surface exposure blockers, TALL-104 cells – cell-based, flow cytometry, MLPCN library, primary screen. TALL-104 LAMP-1 surface exposure; cells stimulated with thapsigargin and PMA. inhibition, % at 10 µM. actives 0.66% (n = 360,000);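 active means inhibition above about 55%, limit read from the data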
PGE2 EP2 inh: human EP2 receptor antagonists, primary screen, TR-FRET cAMP, C6 glioma cells; inhibition, % at 25 µM; actives 0.52% (n = 260,000); C6 glioma cells expressing human EP2; cells stimulated with saturating PGE2;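 active means percent inhibition above 40 after rounding to a whole number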;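 further: rat C6 glioma host cells with rolipram phosphodiesterase inhibitor present; the protocol text gives 20 µM as final concentration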
MC4R antagonist: MC4R antagonists of cAMP signaling, primary screen, cell-based, TR-FRET, antagonist arm of biased-ligand search. Melanocortin receptor 4 (Homo sapiens), P32245. MC4R-expressing cells, MTII-stimulated cAMP, LANCE TR-FRET. inhibition, % at 6.5 µM. actives 0.48% (n = 360,000). AID 540295, 2011;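 active means inhibition above its plate's cutoff, the mean of tested wells on that plate plus 3 SD, cut at about 29% in these data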;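 further: 0% = Melanotan II alone and 100% = Melanotan II plus saturating MCL0020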
Target sequence (P32245 whole entry, looked up): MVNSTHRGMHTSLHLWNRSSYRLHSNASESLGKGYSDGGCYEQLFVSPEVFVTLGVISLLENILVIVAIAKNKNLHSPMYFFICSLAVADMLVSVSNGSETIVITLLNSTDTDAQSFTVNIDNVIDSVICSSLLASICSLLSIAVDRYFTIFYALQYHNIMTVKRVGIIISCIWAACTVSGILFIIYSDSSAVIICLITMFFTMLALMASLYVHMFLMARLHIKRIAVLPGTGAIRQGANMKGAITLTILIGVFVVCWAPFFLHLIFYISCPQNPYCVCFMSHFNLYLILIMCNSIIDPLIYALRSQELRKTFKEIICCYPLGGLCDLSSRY
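Assay system: human MC4R-expressing U2OS cells; reagent: Melanotan II stimulation of cells; dosing: 6.5 µM single dose; timing: compound 30 min, challenge 1 h, detection 1 h; signal: TR-FRET cAMP assay; replicates: one well per compound, no replicates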
MC4R barr agon: MC4R agonists recruiting beta-arrestin, primary screen, cell-based, luminescence, agonist arm of biased-ligand search; Melanocortin receptor 4 (Homo sapiens), P32245; U2OS MC4R beta-arrestin complementation; percent of melanotan II response, DMSO zero; activation, % at 8.9 µM; actives 0.98% (n = 360,000); AID 540308, 2011;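 active means activation above a per-plate cutoff, the mean activation of sample wells on that plate plus 3 SD, cut at about 8% in these data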
An asterisk follows results filed as active; / = no result shown; ! = not confirmed by another sample. Only some compounds are listed: those with a hit (about 2.6% of all), similar ones and a draw of the others.

SMILES	T cell HTS	EP2 modulator	Exocytosis inh	PGE2 EP2 inh	MC4R antagonist	MC4R barr agon
O=C(c1cccs1)N1N=C(c2ccccc2)CC1c1ccccc1 (configuration not stated)	202	63*	-4	6	9	-1
COc1cc(C(=O)NC(C)c2ccccc2)ccc1OCC(=O)N1CCOCC1 (configuration not stated)	238	/	-1	/	-1	-1
CCCCCn1c(-c2ccco2)nc2nc3ccccc3nc21	304	56	-2	/	-6	2
CCc1cc2c(C)cc(C)cc2nc1SCC(=O)NCc1ccc2c(c1)OCO2	/	72*	/	19	/	/
Cn1c(=O)c2c([nH]c(=O)n2C)n(Cc2ccccc2)c1=O	125	/	-2	/	2	1
CCOc1ccccc1NC(=O)CSc1ncnc2sc3c(c12)CCC(C)C3 (configuration not stated)	/	65*	/	16	/	/
Cc1c(Cc2ccccc2)sc(/N=C/c2c(O)ccc3ccccc23)c1C(N)=O	132	3	3	4	-2	10*
Cc1nc2ccccc2c(=O)n1Cc1ccco1	438	-21	-3	9	5	-1
CCc1ccc(OCc2n[nH]c(=S)n2Cc2ccccc2)cc1	171	31	-4	4	-1	2
Cn1cc(/C(Cc2ccccc2)=N\O)c2ccccc21	263	64*	0	5	-2	-3
CN(Cc1ccccc1)CC1CCCN(CCc2ccccc2F)C1 (configuration not stated)	231	/	54	/	-2	-1
Cc1cccc(C)c1NC(=O)CN(C)C(=O)CC1OC(=O)c2ccccc21 (configuration not stated)	372	/	-4	/	-5	-1
CCOC(=O)c1ccc(NC(=O)COc2ccccc2CNCCc2ccccc2)cc1	378	-62	69*	6	3	5
COc1ccc(C2CC(C)(c3ccc(OC)cc3OC)Nc3ccccc3N2)c(OC)c1 (configuration not stated)	66*	24	2	8	-2	1
CCOC(=O)c1cc(-c2ccc(OC)cc2F)nc2c1c(C)nn2CCC#N	176	43	4	8	7	-1
CCc1cc2cc(C(=O)Nc3ccc(F)cc3)sc2s1	332	22	1	12	0	1
CCCNC(=O)C1(C)CCN(Cc2cc(C)n(C)n2)C1 (configuration not stated)	/	/	-1	/	2	0
O=C(Nc1ccccc1C(=O)Nc1ccccc1)c1cccs1	459	/	-6	/	10	9.0*
O=C(NCc1nnc(SCC(=O)N2CCCC2)o1)c1ccccc1F	228	20	1	13	9	0
N#Cc1ccc(/C=C\c2nccc3c2[nH]c2ccccc23)cc1	259	-7	72*	4	8	4
COc1ccccc1OCCn1c(=O)sc2ccccc21	503	13	-3	6	-2	-2
Cc1ccc(-c2nc3ccccc3o2)cc1NC(=S)NC(=O)c1cccs1	192	16	2	13	13	23*
Cc1cccc(OCc2nnc(SCC(=O)Nc3ccc(C)c(C)c3)o2)c1	562	5	0	8	1	8.8*
O=C(/C=C/c1ccccc1)N(Cc1nc2ccccc2c(=O)[nH]1)Cc1cccs1	/	63*	/	10	/	/
O=C(C1CCCCC1)N1C[C@H](n2cc(-c3ccc(F)cc3)nn2)[C@@H](O)C[C@@H]1c1ccc(Cl)cc1	/	/	-1	/	10	1
SMILES	T cell HTS	EP2 modulator	Exocytosis inh	PGE2 EP2 inh	MC4R antagonist	MC4R barr agon
CCOC(=O)c1cc(NC(=O)c2cc(C)on2)cc(C(=O)OCC)c1	288	14	-3	8	-1	31*
O=C1C(Cl)=C(Sc2nnc3c4ccccc4c4ccccc4c3n2)C(=O)c2ccccc21	/	-46	/	58*	/	/
Cc1ccc2nc(N3C(=O)C(O)=C(C(=O)c4ccco4)C3c3ccco3)sc2c1 (configuration not stated)	/	12	/	35	/	/
Nc1ccc(S(=O)(=O)c2cc(O)c3ccccc3c2O)cc1	/	/	88*	/	-9	-2
Cc1cccc2cc(C#N)c(N3CCCCC3)nc12	/	74*	/	11	/	/
CCOC(=O)c1c(CSC(=N)N)n(-c2ccccc2)c2cc(Br)c(OC(C)=O)cc12	224	-29	81*	19	12	6
CN(C)C(CNC(=O)c1ccc(NC(=O)CC#N)cc1)c1ccccc1 (configuration not stated)	204	-4	-2	6	-3	-1
COC(=O)c1c(NC(=S)NN2CCN(C)CC2)sc2c1CCC(C)C2 (configuration not stated)	343	-10	64*	6	5	0
N#Cc1c(SCC(N)=O)nc(-c2ccccc2)c2c1CCCC2	208	25	-4	25	17	-3
NC(=O)C1CCN(C(=O)COc2ccc3ccccc3c2Br)CC1	466	/	-4	/	2	-1
CC(C)(Oc1ccc(Cl)cc1)C(=O)NC1CCCCC1	0	/	18	/	11	-4
O=C(NC12CC3CC(CC(C3)C1)C2)C1CC(=O)N(c2ccccc2)C1 (configuration not stated)	336	-36	8	8	-3	-1
COc1ccc2c(c1OC)C(=O)OC2Nc1nc(-c2cc3ccccc3oc2=O)cs1 (configuration not stated)	161	6	79*	2	-14	-2
CNC(C)[C@@H]1CC[C@@H](N)[C@@H](OC2[C@@H](N)C[C@@H](N)[C@H](OC3OC[C@](C)(O)[C@H](NC)[C@H]3O)[C@H]2O)O1 (some centres not stated)	/	-3	/	9	/	/
CCOc1ccc(S(=O)(=O)N2CCOCC2)cc1NC(=O)CSCC(=O)Nc1cccc(C)c1	0.0*	/	-1	/	4	-4
C=C[C@@]1(C)CC(=O)[C@@]2(O)[C@](C)(O1)[C@@H](OC(C)=O)[C@@H](O)C1C(C)(C)CC[C@H](O)[C@@]12C (some centres not stated)	/	104*	/	8	/	/
CCC(c1nnnn1C1CCCC1)N(Cc1ccco1)Cc1cc2cc(C)ccc2[nH]c1=O (configuration not stated)	/	69*	/	8	/	/
Cc1ccc(Oc2ccc(C(=O)NCc3ccncc3)cc2)cc1	/	-35	0	0	-2	-1
O=[N+]([O-])C(=C1SCCS1)C(=C(Cl)Cl)N1CCCCC1	318	42	5	4	3	-2

Screening results deposited in PubChem by several laboratories.
